In ChEMBL document CHEMBL4811275, “Iodinated 1,2-diacylhydrazines, benzohydrazide-hydrazones and their analogues as dual antimicrobial and cytotoxic agents” (Bioorg Med Chem, 2021):
≈ marks a conversion by molar mass, not a printed value.

Tests used:
Staphylococcus aureus [1] = assay: Antibacterial activity against Staphylococcus aureus ATCC 29213 assessed as reduction in bacterial growth incubated for 24 hrs by broth microdilution method; type: functional
How it was run: (§1)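 Cation-adjusted Mueller-Hinton broth microdilution per EUCAST, modified; compounds from DMSO stocks, final DMSO ≤1% v/v; scale starting from 0.49 µM. Static incubation at 35 ± 2 °C, dark, humidified, read at 24 and 48 h. MIC = lowest concentration with no visible growth by eye; duplicates, parallel readings within one dilution step; growth and medium/DMSO controls included.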

Staphylococcus aureus [2] = assay: Antibacterial activity against Staphylococcus aureus ATCC 29213 assessed as reduction in bacterial growth incubated for 48 hrs by broth microdilution method; type: functional; how it was run: as §1
Staphylococcus aureus [3] = assay: Antibacterial activity against methicillin-resistant Staphylococcus aureus ATCC 43300 assessed as reduction in bacterial growth incubated for 24 hrs by broth microdilution method; type: functional
How it was run: (§2)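 EUCAST-based broth microdilution in cation-adjusted Mueller-Hinton broth. DMSO stocks, final DMSO ≤1% v/v, concentration scale starting from 0.49 µM. Static incubation at 35 ± 2 °C, dark and humidified. Run in duplicate, accepted only if parallel MICs differ by at most one dilution step. MIC is the lowest concentration with no visible growth by naked eye.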

Staphylococcus aureus [4] = assay: Antibacterial activity against methicillin-resistant Staphylococcus aureus ATCC 43300 assessed as reduction in bacterial growth incubated for 48 hrs by broth microdilution method; type: functional; how it was run: as §2
[5] = system: Staphylococcus epidermidis; assay: Antibacterial activity against Staphylococcus epidermidis ATCC 12228 assessed as reduction in bacterial growth incubated for 24 hrs by broth microdilution method; type: functional; how it was run: as §1
[6] = system: Staphylococcus epidermidis; assay: Antibacterial activity against Staphylococcus epidermidis ATCC 12228 assessed as reduction in bacterial growth incubated for 48 hrs by broth microdilution method; type: functional; how it was run: as §1
Enterococcus faecalis [7] = assay: Antibacterial activity against Enterococcus faecalis ATCC 29212 assessed as reduction in bacterial growth incubated for 24 hrs by broth microdilution method; type: functional; how it was run: as §1
Enterococcus faecalis [8] = assay: Antibacterial activity against Enterococcus faecalis ATCC 29212 assessed as reduction in bacterial growth incubated for 48 hrs by broth microdilution method; type: functional; how it was run: as §1
Escherichia coli [9] = assay: Antibacterial activity against Escherichia coli ATCC 25922 assessed as reduction in bacterial growth incubated for 24 hrs by broth microdilution method; type: functional; how it was run: as §1
Escherichia coli [10] = assay: Antibacterial activity against Escherichia coli ATCC 25922 assessed as reduction in bacterial growth incubated for 48 hrs by broth microdilution method; type: functional; how it was run: as §1
HepG2 = assay: Cytotoxicity against human HepG2 cells assessed as reduction in cell viability incubated for 24 hrs by cell-titer 96 aqueous one solution cell proliferation assay; type: functional, cell-based; conditions: HepG2, 24 h

Row | Structure (SMILES) | MIC (Staphylococcus aureus [1]) [µM] | MIC (Staphylococcus aureus [2]) [µM] | MIC (Staphylococcus aureus [3]) [µM] | MIC (Staphylococcus aureus [4]) [µM] | MIC [5] [µM] | MIC [6] [µM] | MIC (Enterococcus faecalis [7]) [µM] | MIC (Enterococcus faecalis [8]) [µM] | MIC (Escherichia coli [9]) [µM] | MIC (Escherichia coli [10]) [µM] | IC50 (HepG2) [µM]
1 | O=C(N/N=C/c1cc(I)cc(I)c1O)c1ccc(Cl)cc1 | 31.2 (≈ 16.5 µg/mL) | 31.2 (≈ 16.5 µg/mL) | 31.2 (≈ 16.5 µg/mL) | 62.5 (≈ 32.9 µg/mL) | 31.2 (≈ 16.5 µg/mL) | 62.5 (≈ 32.9 µg/mL) | 62.5 (≈ 32.9 µg/mL) | 62.5 (≈ 32.9 µg/mL) | > 500 | > 500 | 14.8
2 | CCN1CCN(C(=O)N[C@@H](C(=O)N[C@@H]2C(=O)N3[C@@H]2SC(C)(C)[C@@H]3C(=O)O)c2ccccc2)C(=O)C1=O [PIPERACILLIN SODIUM] | 1.85 |  | 14.8 |  | > 59.3 |  | 7.41 |  | 3.71 |  | 
3 | O=C(N/N=C/c1cc(I)c(O)c(I)c1)c1ccc(Br)cc1 | > 500 | > 500 | > 500 | > 500 | > 500 | > 500 | > 500 | > 500 | > 500 | > 500 | > 50
4 | CC(C)(C)c1ccc(C(=O)NNC(=O)c2cc(I)cc(I)c2O)cc1 | > 500 | > 500 | > 500 | > 500 | > 500 | > 500 | > 500 | > 500 | > 500 | > 500 | 87.3
5 | O=C(N/N=C/c1cc(I)c(O)c(I)c1)c1ccccc1 | 250 (≈ 123 µg/mL) | 250 (≈ 123 µg/mL) | 500 (≈ 246 µg/mL) | > 500 | > 500 | > 500 | > 500 | > 500 | > 500 | > 500 | 191
6 | CC(C)(C)c1ccc(C(=O)N/N=C/c2cc(I)cc(I)c2O)cc1 | > 500 | > 500 | > 500 | > 500 | > 500 | > 500 | > 500 | > 500 | > 500 | > 500 | 41.6
7 | O=C(N/N=C/c1cc(I)cc(I)c1O)c1ccc(Br)cc1 | 62.5 (≈ 35.7 µg/mL) | 62.5 (≈ 35.7 µg/mL) | 62.5 (≈ 35.7 µg/mL) | 125 (≈ 71.4 µg/mL) | 62.5 (≈ 35.7 µg/mL) | 125 (≈ 71.4 µg/mL) | 250 (≈ 143 µg/mL) | 250 (≈ 143 µg/mL) | > 250 | > 250 | 22.3
8 | O=C(NNC(=O)c1cc(I)cc(I)c1O)c1ccc(Br)cc1 |  |  |  |  |  |  |  |  |  |  | 62.8
9 | O=C(N/N=C/c1cc(I)c(O)c(I)c1)c1ccc(Cl)cc1 | > 500 | > 500 | > 500 | > 500 | > 500 | > 500 | > 500 | > 500 | > 500 | > 500 | > 100
10 | O=C(N/N=C/c1cc(I)cc(I)c1O)c1ccccc1 | 62.5 (≈ 30.8 µg/mL) | 125 (≈ 61.5 µg/mL) | 62.5 (≈ 30.8 µg/mL) | 125 (≈ 61.5 µg/mL) | 62.5 (≈ 30.8 µg/mL) | 125 (≈ 61.5 µg/mL) | 250 (≈ 123 µg/mL) | 500 (≈ 246 µg/mL) | > 500 | > 500 | > 50
11 | O=C(NNC(=O)c1cc(I)cc(I)c1O)c1ccc(F)cc1 | 500 (≈ 263 µg/mL) | 500 (≈ 263 µg/mL) | 500 (≈ 263 µg/mL) | 500 (≈ 263 µg/mL) | 500 (≈ 263 µg/mL) | 500 (≈ 263 µg/mL) | 500 (≈ 263 µg/mL) | 500 (≈ 263 µg/mL) | > 500 | > 500 | 87
12 | O=C(N/N=C/c1cc(I)c(O)c(I)c1)c1ccc(C(F)(F)F)cc1 | 125 (≈ 70 µg/mL) | 500 (≈ 280 µg/mL) | 500 (≈ 280 µg/mL) | 500 (≈ 280 µg/mL) | 500 (≈ 280 µg/mL) | 500 (≈ 280 µg/mL) | 500 (≈ 280 µg/mL) | 500 (≈ 280 µg/mL) | > 500 | > 500 | 57.4
13 | O=C(N/N=C/c1cc(I)c(O)c(I)c1)c1ccc([N+](=O)[O-])cc1 | 250 (≈ 134 µg/mL) | 250 (≈ 134 µg/mL) | 500 (≈ 269 µg/mL) | > 500 | > 500 | > 500 | > 500 | > 500 | > 500 | > 500 | 92.1
14 | Cc1ccc(C(=O)N/N=C/c2cc(I)c(O)c(I)c2)cc1 | 250 (≈ 127 µg/mL) | 500 (≈ 253 µg/mL) | > 500 | > 500 | > 500 | > 500 | > 500 | > 500 | > 500 | > 500 | > 100
15 | COc1ccc(C(=O)N/N=C/c2cc(I)cc(I)c2O)cc1 | > 500 | > 500 | > 500 | > 500 | > 500 | > 500 | > 500 | > 500 | > 500 | > 500 | 45.1
